Test results as given in ChEMBL document CHEMBL4609990, “Design and synthesis of cyanamides as potent and selective N-acylethanolamine acid amidase inhibitors” (Bioorg Med Chem, 2020).

Legend:
[1] = target: T1, N-acylethanolamine-hydrolyzing acid amidase (Homo sapiens, UniProt Q02083); test: Inhibition of activated human NAAA using fluorogenic PAMCA and N-4-methylcoumarin as substrate incubated for 90 mins by fluorescence based assay
T1 sequence (Q02083 whole entry): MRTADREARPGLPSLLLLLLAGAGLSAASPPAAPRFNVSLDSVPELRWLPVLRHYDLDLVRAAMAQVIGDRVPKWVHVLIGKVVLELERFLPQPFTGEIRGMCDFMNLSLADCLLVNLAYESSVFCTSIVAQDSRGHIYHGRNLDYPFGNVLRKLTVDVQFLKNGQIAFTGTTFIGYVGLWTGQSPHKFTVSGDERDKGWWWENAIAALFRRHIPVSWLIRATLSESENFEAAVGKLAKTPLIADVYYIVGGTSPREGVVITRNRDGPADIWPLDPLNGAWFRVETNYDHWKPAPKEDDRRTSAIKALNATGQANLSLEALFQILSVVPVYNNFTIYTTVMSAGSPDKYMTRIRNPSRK
How it was run: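 Purified activated hNAAA (final 0.25 µg/mL) in 100 mM citrate-phosphate pH 4.5, 3 mM DTT, 0.1% Triton X-100, 0.05% BSA, 150 mM NaCl; compound in DMSO preincubated 90 min at room temperature. PAMCA added (final 5 µM), reaction at 37 °C for 90 min, fluorescence ex 360/em 460 nm read every 10 min. RFU converted to AMC via AMC standard curve. IC50 from eight concentrations, triplicate.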

[2] = target: T2, Fatty-acid amide hydrolase 1 (Homo sapiens) (UniProt O00519); test: Inhibition of recombinant human FAAH expressed in Escherichia coli at 1 uM using fluorogenic AAMCA as substrate by fluorimetric assay relative to control
T2 sequence (whole entry): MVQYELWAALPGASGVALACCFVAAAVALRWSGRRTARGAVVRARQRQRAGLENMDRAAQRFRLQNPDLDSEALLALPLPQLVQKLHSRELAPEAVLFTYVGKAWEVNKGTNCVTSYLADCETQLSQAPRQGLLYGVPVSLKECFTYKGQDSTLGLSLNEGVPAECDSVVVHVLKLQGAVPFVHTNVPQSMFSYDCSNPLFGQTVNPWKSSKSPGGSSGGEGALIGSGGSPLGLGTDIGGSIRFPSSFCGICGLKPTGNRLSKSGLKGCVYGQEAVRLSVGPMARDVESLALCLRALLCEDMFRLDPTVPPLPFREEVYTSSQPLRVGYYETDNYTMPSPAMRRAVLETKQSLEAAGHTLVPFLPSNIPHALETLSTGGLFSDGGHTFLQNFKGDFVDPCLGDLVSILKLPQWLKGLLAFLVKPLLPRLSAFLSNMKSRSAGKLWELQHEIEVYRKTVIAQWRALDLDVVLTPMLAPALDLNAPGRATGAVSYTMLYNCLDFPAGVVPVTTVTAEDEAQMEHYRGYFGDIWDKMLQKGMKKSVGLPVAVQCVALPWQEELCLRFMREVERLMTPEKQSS
How it was run: (§1)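 Human recombinant FAAH expressed in E. coli and purified; fluorometric assay with arachidonoyl 7-amino-4-methylcoumarin amide (AAMCA) as substrate; IC50 by curve fitting, or percent inhibition at 1 µM.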

[3] = target: T3, Monoglyceride lipase (Homo sapiens) (UniProt Q99685); test: Inhibition of recombinant human hexaHis-tagged MGL expressed in Escherichia coli BL21 (DE3) at 1 uM using fluorogenic AHMMCE as substrate preincubated for 1 hr followed by substrate addition by fluorimetric assay relative to control
T3 sequence (whole entry): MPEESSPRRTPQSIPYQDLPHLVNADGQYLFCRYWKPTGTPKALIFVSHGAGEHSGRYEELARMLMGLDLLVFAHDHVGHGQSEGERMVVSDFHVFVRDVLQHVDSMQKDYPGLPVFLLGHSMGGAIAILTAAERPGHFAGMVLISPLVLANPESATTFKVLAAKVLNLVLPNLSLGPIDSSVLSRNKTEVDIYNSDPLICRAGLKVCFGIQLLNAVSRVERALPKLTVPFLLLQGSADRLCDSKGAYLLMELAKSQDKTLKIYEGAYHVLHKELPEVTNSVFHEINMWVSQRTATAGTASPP
How it was run: (§2)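 Human recombinant MGL expressed in E. coli and purified; fluorometric assay using arachidonoyl 7-hydroxy-6-methoxy-4-methylcoumarin ester (AHMMCE) as substrate; IC50 by curve fitting, or percent inhibition at 1 µM.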

[4] = target: T4, N-acylethanolamine-hydrolyzing acid amidase (Homo sapiens) (UniProt Q02083); test: Irreversible inhibition of activated human NAAA assessed as ratio of Kinact/Ki using fluorogenic PAMCA and N-4-methylcoumarin as substrate
T4 sequence (whole entry): T1 sequence (Q02083 whole entry)

[5] = target: T5, Fatty-acid amide hydrolase 1 (Homo sapiens, UniProt O00519); test: Inhibition of recombinant human FAAH expressed in Escherichia coli using fluorogenic AAMCA as substrate by fluorimetric assay; how it was run: as §1
T5 sequence (O00519 whole entry): T2 sequence (whole entry)

[6] = Half life in human liver microsomes at 1 uM in presence of NADPH by LC-MS/MS; details: microsomes
[7] = Half life in rat liver microsomes at 1 uM in presence of NADPH by LC-MS/MS; details: microsomes
[8] = Half life in human plasma by HPLC analysis
[9] = Half life in artificial gastric fluid by HPLC analysis; type: physicochemical
How it was run: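 Compound at 200 μM incubated in artificial gastric juice; reaction quenched with acetonitrile and samples analysed by HPLC to estimate half-life (min).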

[10] = Half life in rat plasma by HPLC analysis
Homo sapiens [11] = species on record: Homo sapiens; test: Selectivity index, ratio of IC50 for recombinant human FAAH expressed in Escherichia coli using fluorogenic AAMCA as substrate by fluorimetric assay to IC50 human NAAA using fluorogenic PAMCA and N-4-methylcoumarin as substrate incubated for 90 mins by fluorescence based assay
Homo sapiens [12] = species on record: Homo sapiens; test: Selectivity index, ratio of IC50 for human hexaHis-tagged MGL expressed in Escherichia coli BL21 (DE3) using fluorogenic AHMMCE as substrate preincubated for 1 hr followed by substrate addition by fluorimetric assay to IC50 human NAAA using fluorogenic PAMCA and N-4-methylcoumarin as substrate incubated for 90 mins by fluorescence based assay
Homo sapiens [13] = species on record: Homo sapiens; test: Selectivity index, ratio of IC50 for full length human ABHD6 using AHMMCE as substrate preincubated for 1 hr followed by substrate addition by fluorimetric assay to IC50 human NAAA using fluorogenic PAMCA and N-4-methylcoumarin as substrate incubated for 90 mins by fluorescence based assay
Homo sapiens [14] = species on record: Homo sapiens; test: Selectivity index, ratio of IC50 for human Cathepsin K using […] as substrate preincubated with enzyme for 90 mins followed by substrate addition by fluorimetry analysis to IC50 human NAAA using fluorogenic PAMCA and N-4-methylcoumarin as substrate incubated for 90 mins by fluorescence based assay
Monoglyceride lipase = target: T6, Monoglyceride lipase (Homo sapiens, UniProt Q99685); test: Inhibition of recombinant human hexaHis-tagged MGL expressed in Escherichia coli BL21 (DE3) using fluorogenic AHMMCE as substrate preincubated for 1 hr followed by substrate addition by fluorimetric assay; how it was run: as §2
T6 sequence (Q99685 whole entry): T3 sequence (whole entry)

Structure (SMILES): N#CN1CC(OCc2ccc(-c3ccc4c(c3)OCCO4)cc2)(c2ccccc2)C1
- IC50 [1]: 6.1 nM
- inhibition [2]: 99%
- inhibition [3]: 13.5%

Structure (SMILES): N#CN1CC(OCc2ccc(Oc3ccccc3)cc2Br)C1
- IC50 [1]: 1.03 nM

Structure (SMILES): N#CN1CC(OCc2ccc(-c3ccc(F)cc3)cc2)C1
- IC50 [1]: 0.68 nM
- Ratio [4]: 2.09 ×10⁶ /M/s

Structure (SMILES): COc1ccc(-c2ccc(COC3(c4cccnc4)CN(C#N)C3)c(F)c2)cc1F
- IC50 [1]: 4.6 nM
- IC50 [5]: 2 nM

Structure (SMILES): N#CN1CC[C@H](OCc2ccc(-c3ccccc3)cc2)C1
- IC50 [1]: 315 nM

Structure (SMILES): Cc1ccc(-c2ccc(COC3CN(C#N)C3)cc2)cc1
- IC50 [1]: 0.46 nM
- Ratio [4]: 2.24 ×10⁶ /M/s

Structure (SMILES): COc1cccc(-c2ccc(COC3(c4ccccc4)CN(C#N)C3)cc2)c1
- half-life at 1 µM [6]: 0.255 h
- IC50 [1]: 9.1 nM
- inhibition [3]: 19.5%
- half-life at 1 µM [7]: 0.242 h
- IC50 [5]: 61 nM

Structure (SMILES): COc1cccc(-c2ccc(COC3CN(C#N)C3)cc2)c1
- half-life at 1 µM [6]: 0.187 h
- IC50 [1]: 0.89 nM
- Ratio [4]: 3.05 ×10⁶ /M/s
- half-life [8]: 3.4 h
- half-life [9]: 7.5 h
- half-life [10]: 3.15 h
- half-life at 1 µM [7]: 0.167 h

Structure (SMILES): N#CN1CC(OCc2ccc(-c3ccccc3)cc2)C1
- IC50 [1]: 2.8 nM
- Ratio [4]: 3.03 ×10⁶ /M/s

Structure (SMILES): N#CN1CC(OCc2ccc(Oc3ccccc3)cc2-c2ccccc2)C1
- IC50 [1]: 8.5 nM

Structure (SMILES): COc1cccc(-c2ccc(C(=O)N3CCC34CN(C#N)C4)cc2)c1
- IC50 [1]: 6.5 nM
- Ratio IC50 (Homo sapiens [11]): > 100
- inhibition [2]: 6%
- Ratio IC50 (Homo sapiens [12]): > 100
- Ratio IC50 (Homo sapiens [13]): > 100
- inhibition [3]: 4%
- half-life [8]: 7.63 h
- Ratio IC50 (Homo sapiens [14]): > 100

Structure (SMILES): COc1cccc(-c2ccc(COC3CN(C#N)C3)c(F)c2)c1
- IC50 [1]: 0.47 nM
- half-life [9]: 4.52 h

Structure (SMILES): N#CN1CC(OCc2ccc(-c3cccnc3)cc2)C1
- IC50 [1]: 12 nM

Structure (SMILES): COc1ccncc1-c1ccc(COC2CN(C#N)C2)cc1
- IC50 [1]: 40 nM

Structure (SMILES): COc1ccc(-c2ccc(COC3CN(C#N)C3)cc2)cc1
- IC50 [1]: 0.94 nM
- Ratio [4]: 3.25 ×10⁶ /M/s

Structure (SMILES): COc1ccccc1-c1cc(Oc2ccccc2)ccc1COC1CN(C#N)C1
- IC50 [1]: 23.7 nM

Structure (SMILES): COc1cccc(-c2ccc(S(=O)(=O)N3CCC34CN(C#N)C4)cc2)c1
- IC50 [1]: 2.8 nM
- Ratio IC50 (Homo sapiens [12]): > 100
- Ratio IC50 (Homo sapiens [13]): > 100
- inhibition [3]: 14%
- half-life [8]: 3 h
- Ratio IC50 (Homo sapiens [14]): > 100
- IC50 [5]: 10.2 nM

Structure (SMILES): N#Cc1ccccc1-c1cc(Oc2ccccc2)ccc1COC1CN(C#N)C1
- IC50 [1]: 6.6 nM

Structure (SMILES): COc1cccc(-c2ccc(COC3(C)CN(C#N)C3)cc2)c1
- IC50 [1]: 1.8 nM
- Ratio IC50 (Homo sapiens [11]): 0.2
- Ratio IC50 (Homo sapiens [12]): 500
- IC50 (Monoglyceride lipase): 1060 nM
- Ratio IC50 (Homo sapiens [14]): 50
- IC50 [5]: 0.36 nM

Structure (SMILES): COc1ccc(-c2ccc3c(c2)CN(C2CN(C#N)C2)C3)cc1F
- half-life at 1 µM [6]: 0.245 h
- IC50 [1]: 1.6 nM
- half-life at 1 µM [7]: 0.0733 h

Structure (SMILES): N#CN1CC(OCc2ccc(Oc3ccccc3)cc2)C1
- IC50 [1]: 1.1 nM
- Ratio [4]: 1.33 ×10⁶ /M/s
